# Source: ChEMBL document CHEMBL1132274, “2,7-Disubstituted amidofluorenone derivatives as inhibitors of human telomerase” (J Med Chem, 1999)
# Activity calls are given as the source filed them. No cut-off for these calls is given here.
# Experiments:
# CH1 [1] = experiment: Cytotoxicity measured in human ovarian cell line CH1 using sulforhodamine B (SRB) assay.; assay type: functional, cell-based
# Method in brief: (§1)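 SRB growth-inhibition assay in human ovarian carcinoma cells: 3000–6000 cells/well attached overnight, then salts (dissolved at 500 μM in water) added in quadruplicate at final 0.05, 0.25, 1, 5 and 25 μM. After 96 h, cells fixed with ice-cold 10% TCA and stained with 0.4% SRB. Mean A540 expressed as % of untreated control; IC50 = concentration giving 50% growth inhibition.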
# [2] = target: Telomerase reverse transcriptase (Homo sapiens, UniProt O14746); experiment: Inhibitory activity against telomerase
# Method in brief: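 Modified TRAP with extract from exponentially growing A2780 ovarian carcinoma cells. Telomerase then inactivated at 80 °C for 5 min, CX primer and Taq added, 31 PCR cycles. Products analysed by denaturing PAGE with phosphorimaging/autoradiography, or by filter scintillation counting.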
# [3] = target: DNA polymerase I, thermostable (Thermus aquaticus) (UniProt P19821); experiment: Inhibitory activity against taq polymerase at 50 uM; No inhibition
# SK-OV-3 [4] = experiment: Cytotoxicity measured in human ovarian cell line SKOV-3 using sulforhodamine B (SRB) assay.; assay type: functional, cell-based; method in brief: as §1
# A2780 [5] = experiment: Cytotoxicity measured in human ovarian cell line A2780 using sulforhodamine B (SRB) assay; assay type: functional, cell-based; method in brief: as §1
# [6] = target: DNA polymerase I, thermostable (Thermus aquaticus) (UniProt P19821); experiment: Inhibitory activity against taq polymerase at 10 uM; No inhibition
# [7] = target: DNA polymerase I, thermostable (Thermus aquaticus) (UniProt P19821); experiment: Inhibitory activity against taq polymerase at 20 uM; No inhibition
# [8] = target: DNA polymerase I, thermostable (Thermus aquaticus) (UniProt P19821); experiment: Inhibitory activity against taq polymerase at 50 uM; Significant
# [9] = target: DNA polymerase I, thermostable (Thermus aquaticus) (UniProt P19821); experiment: Inhibitory activity against taq polymerase at 50 uM; Slight
# CH1 [10] = experiment: Cytotoxicity activity was measured in human ovarian cell line CH1 using sulforhodamine B (SRB) assay; assay type: functional, cell-based; method in brief: as §1
# SK-OV-3 [11] = experiment: Cytotoxicity activity was measured in human ovarian cell line SKOV-3 using sulforhodamine B (SRB) assay; assay type: functional, cell-based; method in brief: as §1
# A2780 [12] = experiment: Cytotoxicity activity of the compound was measured in human ovarian cell line A2780 using sulforhodamine B (SRB) assay; assay type: functional, cell-based; method in brief: as §1
# Sequence of Telomerase reverse transcriptase (O14746 whole entry): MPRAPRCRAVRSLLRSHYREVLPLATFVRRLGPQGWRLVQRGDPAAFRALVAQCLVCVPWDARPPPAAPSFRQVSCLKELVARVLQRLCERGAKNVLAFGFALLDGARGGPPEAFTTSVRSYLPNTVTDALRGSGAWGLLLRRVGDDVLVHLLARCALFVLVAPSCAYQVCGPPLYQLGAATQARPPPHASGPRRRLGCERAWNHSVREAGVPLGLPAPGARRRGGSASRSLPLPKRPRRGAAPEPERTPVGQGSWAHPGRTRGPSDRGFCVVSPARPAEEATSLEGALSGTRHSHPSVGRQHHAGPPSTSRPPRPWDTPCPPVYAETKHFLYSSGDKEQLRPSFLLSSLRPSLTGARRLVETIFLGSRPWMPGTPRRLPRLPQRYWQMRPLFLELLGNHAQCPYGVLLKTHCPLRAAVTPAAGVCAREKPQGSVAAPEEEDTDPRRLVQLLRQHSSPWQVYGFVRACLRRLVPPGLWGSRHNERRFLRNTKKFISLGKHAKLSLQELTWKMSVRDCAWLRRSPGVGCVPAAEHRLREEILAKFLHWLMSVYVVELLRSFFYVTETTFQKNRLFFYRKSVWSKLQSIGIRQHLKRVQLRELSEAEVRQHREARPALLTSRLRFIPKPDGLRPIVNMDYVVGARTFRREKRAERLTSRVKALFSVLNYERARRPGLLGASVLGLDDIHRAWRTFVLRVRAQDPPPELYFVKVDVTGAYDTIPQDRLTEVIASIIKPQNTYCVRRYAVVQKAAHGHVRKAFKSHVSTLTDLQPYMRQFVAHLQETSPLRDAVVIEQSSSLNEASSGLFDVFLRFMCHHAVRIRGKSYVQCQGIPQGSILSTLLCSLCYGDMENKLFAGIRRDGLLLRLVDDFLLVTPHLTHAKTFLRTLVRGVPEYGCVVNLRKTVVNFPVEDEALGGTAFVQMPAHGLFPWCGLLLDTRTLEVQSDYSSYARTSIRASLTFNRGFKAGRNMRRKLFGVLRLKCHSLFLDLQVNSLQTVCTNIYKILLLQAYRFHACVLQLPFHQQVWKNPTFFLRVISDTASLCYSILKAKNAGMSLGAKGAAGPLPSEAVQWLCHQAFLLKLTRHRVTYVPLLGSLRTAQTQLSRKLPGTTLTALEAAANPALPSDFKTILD
# Sequence of DNA polymerase I, thermostable (Thermus aquaticus) (P19821 whole entry): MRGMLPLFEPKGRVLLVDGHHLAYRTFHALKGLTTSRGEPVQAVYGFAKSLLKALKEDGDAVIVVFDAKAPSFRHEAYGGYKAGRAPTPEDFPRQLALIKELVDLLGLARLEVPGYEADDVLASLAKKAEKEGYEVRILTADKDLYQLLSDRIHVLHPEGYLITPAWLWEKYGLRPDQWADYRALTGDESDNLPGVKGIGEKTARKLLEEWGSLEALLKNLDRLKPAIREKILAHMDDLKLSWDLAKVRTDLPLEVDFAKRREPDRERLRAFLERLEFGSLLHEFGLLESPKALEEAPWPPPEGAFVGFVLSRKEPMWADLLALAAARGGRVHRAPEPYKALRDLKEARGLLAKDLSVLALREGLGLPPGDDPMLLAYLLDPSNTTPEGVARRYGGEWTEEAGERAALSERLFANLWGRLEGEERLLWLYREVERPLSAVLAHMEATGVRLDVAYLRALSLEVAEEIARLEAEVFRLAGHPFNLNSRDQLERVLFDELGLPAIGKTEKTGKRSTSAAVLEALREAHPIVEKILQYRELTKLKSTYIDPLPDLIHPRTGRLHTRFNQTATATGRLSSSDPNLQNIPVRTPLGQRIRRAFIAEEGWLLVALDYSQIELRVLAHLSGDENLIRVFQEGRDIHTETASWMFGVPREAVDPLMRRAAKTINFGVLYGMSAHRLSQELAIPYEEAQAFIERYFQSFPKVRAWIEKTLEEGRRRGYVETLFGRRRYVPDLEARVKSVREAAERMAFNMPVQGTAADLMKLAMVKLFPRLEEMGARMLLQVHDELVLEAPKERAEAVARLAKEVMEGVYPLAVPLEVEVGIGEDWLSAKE
Structure (SMILES),IC50 (CH1 [1]) [µM],IC50 [2] [µM],inhibition [3],IC50 (SK-OV-3 [4]) [µM],IC50 (A2780 [5]) [µM],inhibition [6],inhibition [7],inhibition [8],inhibition [9],IC50 (CH1 [10]) [µM],IC50 (SK-OV-3 [11]) [µM],IC50 (A2780 [12]) [µM]
C[N+]1(CCC(=O)Nc2ccc3c(c2)C(=O)c2cc(NC(=O)CC[N+]4(C)CCCCC4CO)ccc2-3)CCCCC1CO (stereo not drawn),4.2,33,inactive,4.3,3.75,inactive,inactive,,,,,
O=C(CCN1CCOCC1)Nc1ccc2c(c1)C(=O)c1cc(NC(=O)CCN3CCOCC3)ccc1-2,> 25,> 50,inactive,> 25,> 25,inactive,inactive,,,,,
C[N+]1(CCC(=O)Nc2ccc3c(c2)C(=O)c2cc(NC(=O)CC[N+]4(C)CCCCC4CCO)ccc2-3)CCCCC1CCO (stereo not drawn),3.15,> 20,,5.2,5.2,inactive,inactive,Significant,,,,
CCC1CCCC[N+]1(C)CCC(=O)Nc1ccc2c(c1)C(=O)c1cc(NC(=O)CC[N+]3(C)CCCCC3CC)ccc1-2 (stereo not drawn),2.35,> 20,,2.6,2.9,inactive,inactive,,Weak inhibition,,,
CCN1CCN(CCC(=O)Nc2ccc3c(c2)C(=O)c2cc(NC(=O)CCN4CCN(CC)CC4)ccc2-3)CC1,> 25,17,inactive,> 25,> 25,inactive,inactive,,,,,
C[N+]1(CCC(=O)Nc2ccc3c(c2)C(=O)c2cc(NC(=O)CC[N+]4(C)CCC(O)CC4)ccc2-3)CCC(O)CC1 (stereo not drawn),,> 20,,,2.4,inactive,inactive,,Weak inhibition,1.95,4.7,
CN(C)CCC(=O)Nc1ccc2c(c1)C(=O)c1cc(NC(=O)CCN(C)C)ccc1-2,8.5,16.2,inactive,8.2,12,inactive,inactive,,,,,
CCN(CC)CCC(=O)Nc1ccc2c(c1)C(=O)c1cc(NC(=O)CCN(CC)CC)ccc1C2=O,,,,,2.15,,,,,,,
CC1CCCC[N+]1(C)CCC(=O)Nc1ccc2c(c1)C(=O)c1cc(NC(=O)CC[N+]3(C)CCCCC3C)ccc1-2 (stereo not drawn),2.6,> 20,,3.95,4.85,inactive,inactive,,Weak inhibition,,,
CC1CC[N+](C)(CCC(=O)Nc2ccc3c(c2)C(=O)c2cc(NC(=O)CC[N+]4(C)CCC(C)CC4)ccc2-3)CC1 (stereo not drawn),> 25,> 20,,3.75,2.5,inactive,inactive,,Weak inhibition,,,
C[N+]1(CCC(=O)Nc2ccc3c(c2)C(=O)c2cc(NC(=O)CC[N+]4(C)CCCCC4)ccc2-3)CCCCC1,5.2,21,inactive,3.9,4.3,inactive,inactive,,,,,
C[N+](C)(C)CCC(=O)Nc1ccc2c(c1)C(=O)c1cc(NC(=O)CC[N+](C)(C)C)ccc1-2,1.95,18.5,inactive,1.95,2.25,inactive,inactive,,,,,
C[N+]1(CCC(=O)Nc2ccc3c(c2)C(=O)c2cc(NC(=O)CC[N+]4(C)CCOCC4)ccc2-3)CCOCC1,2.15,27.3,inactive,2.45,2.55,inactive,inactive,,,,,
CC1CCN(CCC(=O)Nc2ccc3c(c2)C(=O)c2cc(NC(=O)CCN4CCC(C)CC4)ccc2-3)CC1,> 25,> 20,inactive,7.6,2.2,inactive,inactive,,,,,
O=C(CCN1CCCCC1)Nc1ccc2c(c1)C(=O)c1cc(NC(=O)CCN3CCCCC3)ccc1-2,7.6,9,inactive,11,11,inactive,inactive,,,,,
O=C(CCN1CCCCC1CO)Nc1ccc2c(c1)C(=O)c1cc(NC(=O)CCN3CCCCC3CO)ccc1-2 (stereo not drawn),14,8,inactive,15,13,inactive,inactive,,,,,
CC[N+](C)(CC)CCC(=O)Nc1ccc2c(c1)C(=O)c1cc(NC(=O)CC[N+](C)(CC)CC)ccc1-2,2.45,25.4,inactive,2.4,3.7,inactive,inactive,,,,,
CCC1CCCCN1CCC(=O)Nc1ccc2c(c1)C(=O)c1cc(NC(=O)CCN3CCCCC3CC)ccc1-2 (stereo not drawn),2.15,14,inactive,3.15,2.2,inactive,inactive,,,,,
O=C(CCN1CCC(O)CC1)Nc1ccc2c(c1)C(=O)c1cc(NC(=O)CCN3CCC(O)CC3)ccc1-2,> 25,18.5,inactive,> 25,> 25,inactive,inactive,,,,,
O=C(CCN1CCN(c2ncccn2)CC1)Nc1ccc2c(c1)C(=O)c1cc(NC(=O)CCN3CCN(c4ncccn4)CC3)ccc1-2,> 25,> 50,inactive,> 25,> 25,inactive,inactive,,,,,
CCN(CC)CCC(=O)Nc1ccc2c(c1)C(=O)c1cc(NC(=O)CCN(CC)CC)ccc1-2,8,15.5,inactive,9.65,14,inactive,inactive,,,,,
O=C(CCN1CCN(c2ccccn2)CC1)Nc1ccc2c(c1)C(=O)c1cc(NC(=O)CCN3CCN(c4ccccn4)CC3)ccc1-2,> 25,> 50,inactive,> 25,> 25,inactive,inactive,,,,,
CC1CCCCN1CCC(=O)Nc1ccc2c(c1)C(=O)c1cc(NC(=O)CCN3CCCCC3C)ccc1-2 (stereo not drawn),1.8,12,inactive,12,10.5,inactive,inactive,,,,,
O=C(CCN1CCN(c2ccccc2)CC1)Nc1ccc2c(c1)C(=O)c1cc(NC(=O)CCN3CCN(c4ccccc4)CC3)ccc1-2,> 25,> 50,inactive,> 25,> 25,inactive,inactive,,,,,
O=C(CCN1CCCCC1CCO)Nc1ccc2c(c1)C(=O)c1cc(NC(=O)CCN3CCCCC3CCO)ccc1-2 (stereo not drawn),14.5,16.5,inactive,20,> 25,inactive,inactive,,,,,
CN1CCN(CCC(=O)Nc2ccc3c(c2)C(=O)c2cc(NC(=O)CCN4CCN(C)CC4)ccc2-3)CC1,> 25,44,inactive,> 25,,inactive,inactive,,,,,> 25
O=C(CCN1CCN(Cc2ccccc2)CC1)Nc1ccc2c(c1)C(=O)c1cc(NC(=O)CCN3CCN(Cc4ccccc4)CC3)ccc1-2,> 25,> 50,inactive,> 25,> 25,inactive,inactive,,,,,
